Results of several laboratories.
Effect on: metabolic stability
Species: human

With `CCCN(CCC)CCc1cccc2c1CC(=O)N2` the hepatocyte CLint was 1.7 µL/min/10⁶ cells (hepatocytes; 1 µM).
With `COc1cc(OC)cc(N(CCNC(C)C)c2ccc3ncc(-c4cnn(C)c4)nc3c2)c1` the hepatocyte CLint was 2.53 µL/min/10⁶ cells (hepatocytes).
The microsomal CLint of `c1ccc(-c2nc(NCc3nc4ccccc4o3)c3ccccc3n2)nc1` is reported as 47 µL/min/mg (liver microsomes).
The hepatocyte CLint of `O=c1[nH]c(=S)n(Cc2ccc(Cl)cc2CNCC(F)(F)F)c2cc[nH]c12` is reported as 4.3 µL/min/10⁶ cells (hepatocytes).
For `NCc1ccccc1`, the hepatocyte CLint was 16.7 µL/min/10⁶ cells (hepatocytes; 5 µM).
`C=CC(=O)Nc1cc(Nc2nccc(Nc3cc(Cl)c(F)cc3C(C)(C)O)n2)c(OC)cc1N1CC[C@@H](N(C)C)C1` has a hepatocyte CLint of 3.3 µL/min/10⁶ cells (hepatocytes).
With `C[C@H]1C[C@@H](N2C(=N)N[C@](C)(c3cccc(NC(=O)c4cccc(C#N)c4)c3Cl)CC2=O)CCO1` the hepatocyte CLint was 5 µL/min/10⁶ cells (hepatocytes; 0.5 µM).
For `C[C@@H](N)c1cc(Cl)ccc1Cn1c(=S)[nH]c(=O)c2[nH]ccc21`, the hepatocyte CLint was less than 1 µL/min/10⁶ cells (hepatocytes).
With `c1ccc(C2CCN(c3nc(-c4cnn5cccnc45)nc4ccccc34)C2)nc1` (centres unmarked) the microsomal CLint was 47 µL/min/mg (liver microsomes).
With `CNS(=O)(=O)Cc1ccc2[nH]cc(CCN(C)C)c2c1` the hepatocyte CLint was 2.8 µL/min/10⁶ cells (hepatocytes; 5 µM).
For `C[C@H]1C[C@@H](N2C(=N)N[C@](C)(c3cccc(Nc4ccc(C5CC5)nc4)c3Cl)CC2=O)CCO1`, the hepatocyte CLint was 16 µL/min/10⁶ cells (hepatocytes; 0.5 µM).
